Source: ChEMBL document CHEMBL1135455, “3-Aminopyrrolidinone farnesyltransferase inhibitors: design of macrocyclic compounds with improved pharmacokinetics and excellent cell potency” (J Med Chem, 2002)

How the values were obtained:
[1] = target: T1, Protein farnesyltransferase (Rattus norvegicus, UniProt Q02293+Q04631); test: Inhibition of Farnesyltransferase in cells, evaluated in a radiotracer assay for farnesyltransferase inhibition (CRAFTI), in cultured H-ras-transformed Rat cells
[2] = target: T2, Protein farnesyltransferase (Homo sapiens, UniProt P49354+P49356); test: Inhibition of HDJ2 farnesylation in PSN-1 cells over 7 hr assay in the presence of 50% human serum.; assay type: functional, cell-based
Cytochrome P450 3A4 [3] = target: T3, Cytochrome P450 3A4 (Homo sapiens, UniProt P08684); test: (§1) Inhibition of human Cytochrome P450 3A4 by macrocycles
T3 sequence (P08684 whole entry): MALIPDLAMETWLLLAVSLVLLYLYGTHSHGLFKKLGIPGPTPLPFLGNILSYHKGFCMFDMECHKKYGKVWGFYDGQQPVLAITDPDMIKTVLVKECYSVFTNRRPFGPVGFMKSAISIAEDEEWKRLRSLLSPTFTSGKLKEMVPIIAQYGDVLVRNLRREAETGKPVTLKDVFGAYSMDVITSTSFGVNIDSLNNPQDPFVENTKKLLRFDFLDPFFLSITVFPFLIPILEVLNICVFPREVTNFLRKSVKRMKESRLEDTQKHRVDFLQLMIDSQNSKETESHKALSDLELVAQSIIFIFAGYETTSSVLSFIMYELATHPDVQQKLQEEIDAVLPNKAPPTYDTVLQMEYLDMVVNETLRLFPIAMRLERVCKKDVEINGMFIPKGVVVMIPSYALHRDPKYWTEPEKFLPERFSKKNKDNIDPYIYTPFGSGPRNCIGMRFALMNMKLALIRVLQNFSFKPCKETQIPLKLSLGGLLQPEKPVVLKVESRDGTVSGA

[4] = target: T2, Protein farnesyltransferase; test: Inhibition of human farnesyltransferase in an enzyme assay.
[5] = target: T2, Protein farnesyltransferase; test: Inhibition of HDJ2 farnesylation in PSN-1 cells over 7 hr assay; assay type: functional, cell-based
[6] = target: Geranylgeranyl transferase type I (Homo sapiens, UniProt P49354+P53609); test: Inhibitory activity against geranylgeranyl transferase; assay type: protein-complex assay
[7] = target: T2, Protein farnesyltransferase; test: Inhibition of Farnesyltransferase at 10 pM enzyme concentration
[8] = Pharmacokinetic data at 0.5 mg/kg dose given to dogs intravenously.; assay type: ADME, organism-based, Canis lupus familiaris; design: dose 0.5 mg/kg, route intravenous; settings: dog, iv; for half-life / Vd: in vivo; for Vd: read-out: Vdss; for clearance: plasma, read-out: Clp
Method in brief: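 Compound was given intravenously in DMSO to two dogs, in some cases as a mixture with five other compounds. Plasma levels were measured by LC-MS.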

[9] = Pharmacokinetic data for dose given to dogs intravenously (oral PK study in parentheses); assay type: ADME, organism-based, Canis lupus familiaris; settings: dog, in vivo
Method in brief: (§2)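 Dogs, two per compound, dosed intravenously in DMSO or orally as a 0.5% methocellulose suspension. Some compounds were given intravenously as a cassette with five other compounds. Plasma levels were quantitated by LCMS.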

[10] = Pharmacokinetic data at 1 mg/kg dose given to dogs intravenously; assay type: ADME, organism-based, Canis lupus familiaris; design: dose 1 mg/kg, route intravenous; settings: dog, iv; method in brief: as §2
[11] = suboptimal plasma half-life caused a10% prolongation of QTc interval in dogs at a plasma level of […]; assay type: ADME, organism-based, Canis lupus familiaris; settings: dog
[12] = Oral bioavailability of active FTIs in dogs; assay type: ADME, organism-based, Canis lupus familiaris; settings: dog, in vivo
[13] = target: T1, Protein farnesyltransferase; test: Inhibition of Farnesyltransferase in H-ras-transformed Rat cells by radiotracer assay (CRAFTI)
[14] = target: T2, Protein farnesyltransferase; test: Inhibition of HDJ2 farnesylation in PSN-1 cells over 7 hr assay in the presence of 50% human serum; assay type: functional, cell-based
[15] = target: T2, Protein farnesyltransferase; test: Inhibition of Farnesyltransferase at 10 pM enzyme concentration; remark: listed apart in the source
[16] = Clearance in dog (dose 1 mg/kg i.v.); settings: plasma, iv
[17] = Bioavailability in dog (dose 1 mg/kg i.v.); settings: in vivo, iv
Cytochrome P450 3A4 [18] = target: T3, Cytochrome P450 3A4; test: as §1; assay type: ADME
Method in brief: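 Pooled liver microsomes, dog (7) or human (8, 9), at 0.25 mg protein/mL were incubated 10 min with 75 µM testosterone and an NADPH-generating system, with or without compound (0.05-100 µM). 6β-Hydroxytestosterone was quantified by LC-MS/MS against a cortisone internal standard. IC50 was taken from product formed relative to the control incubation.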

Cytochrome P450 3A4 [19] = target: T3, Cytochrome P450 3A4; test: Inhibition of dog Cytochrome P450 3A by macrocycles
[20] = target: Voltage-gated inwardly rectifying potassium channel KCNH2 (Homo sapiens, UniProt Q12809); test: Inflection point affinity for binding to K+ channel HERG.; settings: IP
Voltage-gated inwardly rectifying potassium channel KCNH2, sequence (Q12809 whole entry): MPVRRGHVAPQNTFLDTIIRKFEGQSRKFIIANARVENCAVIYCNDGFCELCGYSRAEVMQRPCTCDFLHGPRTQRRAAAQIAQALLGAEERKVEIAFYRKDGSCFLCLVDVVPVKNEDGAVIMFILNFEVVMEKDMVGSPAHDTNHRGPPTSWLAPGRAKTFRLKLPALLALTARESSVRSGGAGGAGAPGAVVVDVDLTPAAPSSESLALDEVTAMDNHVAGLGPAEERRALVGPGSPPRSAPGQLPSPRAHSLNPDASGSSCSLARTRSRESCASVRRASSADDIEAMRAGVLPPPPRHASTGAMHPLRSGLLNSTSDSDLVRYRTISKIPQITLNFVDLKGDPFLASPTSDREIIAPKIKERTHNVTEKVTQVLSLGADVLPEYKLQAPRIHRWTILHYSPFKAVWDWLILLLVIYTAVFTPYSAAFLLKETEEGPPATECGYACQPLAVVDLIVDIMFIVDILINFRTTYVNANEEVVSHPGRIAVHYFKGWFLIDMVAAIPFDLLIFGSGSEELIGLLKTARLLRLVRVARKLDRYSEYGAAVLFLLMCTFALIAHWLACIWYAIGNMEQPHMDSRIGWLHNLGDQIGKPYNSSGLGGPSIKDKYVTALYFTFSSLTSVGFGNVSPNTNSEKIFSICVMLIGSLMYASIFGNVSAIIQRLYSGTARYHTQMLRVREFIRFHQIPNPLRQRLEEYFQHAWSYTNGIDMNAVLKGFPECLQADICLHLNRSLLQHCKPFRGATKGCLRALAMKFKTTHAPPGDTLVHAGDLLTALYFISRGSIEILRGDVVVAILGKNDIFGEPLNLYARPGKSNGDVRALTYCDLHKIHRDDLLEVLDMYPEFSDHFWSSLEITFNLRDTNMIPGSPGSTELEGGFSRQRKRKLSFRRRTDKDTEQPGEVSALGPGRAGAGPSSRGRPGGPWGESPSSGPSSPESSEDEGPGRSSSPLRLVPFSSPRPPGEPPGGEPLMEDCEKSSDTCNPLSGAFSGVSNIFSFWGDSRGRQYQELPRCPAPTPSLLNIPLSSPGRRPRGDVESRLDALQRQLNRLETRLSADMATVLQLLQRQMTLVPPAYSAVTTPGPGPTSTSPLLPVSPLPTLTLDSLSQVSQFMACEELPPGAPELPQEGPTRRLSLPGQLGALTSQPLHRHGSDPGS

| SMILES | IC50 [1] [nM] | IC50 [4] [nM] | IC50 [6] [nM] | half-life [8] [h] | Vd [8] [L/kg] | clearance [8] [mL/min/kg] | further results |
| --- | --- | --- | --- | --- | --- | --- | --- |
| N#Cc1ccc2cc1Oc1cccc(c1)-c1ccccc1N1CCC(NCc3cncn3C2)C1=O (stereo unspecified) | 0.032 | 1.3 | 810 | 0.88 | 0.61 | 8 | EC50 [2]: 0.58 nM; IC50 (Cytochrome P450 3A4 [3]): < 50 nM; EC50 [5]: 0.67 nM; IC50 [7]: 0.06 nM |
| N#Cc1ccc2cc1Oc1ccc(Br)c(c1)CN1CCC(NCc3cncn3C2)C1=O (stereo unspecified) | 0.19 | 1.4 | 9200 | 1.6 | 0.53 | 3.2 | EC50 [2]: 1 nM; IC50 (Cytochrome P450 3A4 [3]): 6100 nM; EC50 [5]: 1.6 nM |
| CN1Cc2cncn2Cc2ccc(C#N)c(c2)Oc2ccc3cccc(c3c2)N2CCC1C2=O (stereo unspecified) | 39 | 4.9 | 2200 | 10.1 | 0.21 | 0.26 | IC50 (Cytochrome P450 3A4 [3]): 5000 nM |
| N#Cc1ccc(Cn2cncc2CN[C@H]2CCN(Cc3cccc(Cl)c3)C2=O)cc1 |  |  |  |  |  |  | IC50 (Cytochrome P450 3A4 [3]): 1000 nM; bioavailability [9]: 81%; half-life ([10]; in vivo): 1.1 h; Vd ([10]; in vivo, read-out: Vdss): 0.45 L/kg; clearance ([10]; plasma, read-out: Clp): 5.8 mL/min/kg; half-life [11]: 1.1 h; bioavailability [12]: 81% |
| N#Cc1ccc2cc1Oc1cc(Cl)cc(c1)CN1CCC(NCc3cncn3C2)C1=O (stereo unspecified) |  | 23 | > 20000 |  |  |  | IC50 [13]: 6.4 nM |
| N#Cc1ccc2cc1Oc1ccc3c(c1)[C@@H](CCO3)N1CC[C@H](NCc3cncn3C2)C1=O | 1.8 |  |  |  |  |  |  |
| N#Cc1ccc2cc1Oc1ccc3cccc(c3c1)N1CC[C@@H](NCc3cncn3C2)C1=O | 4.4 | 1.6 |  |  |  |  |  |
| CN1CCc2cncn2Cc2ccc(C#N)c(c2)Oc2ccc3cccc(c3c2)N2CC[C@@H]1C2=O | 0.57 |  |  |  |  |  |  |
| N#Cc1ccc2cc1Oc1cccc(c1)CN1CC[C@@H](NCc3cncn3C2)C1=O | 0.66 |  |  |  |  |  | EC50 [5]: 6.1 nM; EC50 [14]: 13 nM; IC50 [15]: 2 nM |
| N#Cc1ccc2cc1Oc1ccc3c(c1)[C@@H](CCO3)N1CC[C@@H](NCc3cncn3C2)C1=O | 0.063 |  |  |  |  |  | clearance [16]: 5.5 mL/min/kg; Vd [17]: 0.34 L/kg; half-life [17]: 0.9 h |
| N#Cc1ccc2cc1Oc1ccc3cccc(c3c1)N1CCN(CC1=O)Cc1cncn1C2 | 0.29 |  |  |  |  |  |  |
| N#Cc1ccc2cc1Oc1ccc3cccc(c3c1)N1CC[C@H](NC(=O)Cc3cncn3C2)C1=O | 6.8 |  |  | 1.7 | 0.19 | 1.5 | IC50 (Cytochrome P450 3A4 [18]): 8100 nM |
| N#Cc1ccc2cc1Oc1ccc3c(c1)[C@H](CC3)N1CC[C@H](NCc3cncn3C2)C1=O | 93 |  |  |  |  |  |  |
| N#Cc1ccc2cc1Oc1ccc3cccc(c3c1)N1CC[C@@H](NC(=O)Cc3cncn3C2)C1=O | 13 |  |  |  |  |  |  |
| N#Cc1ccc2cc1Oc1cccc(c1)CN1CC[C@H](NCc3cncn3C2)C1=O |  | 54 |  |  |  |  | IC50 [13]: 13 nM |
| CN1CCc2cncn2Cc2ccc(C#N)c(c2)Oc2ccc3cccc(c3c2)N2CC[C@H]1C2=O | 0.21 |  |  | 1.9 | 0.25 | 1.4 |  |
| N#Cc1ccc2cc1Oc1ccc3c(c1)[C@@H](CC3)N1CC[C@@H](NCc3cncn3C2)C1=O | 0.22 |  |  | 1.7 | 0.27 | 2.1 | IC50 (Cytochrome P450 3A4 [3]): 6600 nM; IC50 (Cytochrome P450 3A4 [19]): 10400 nM |
| N#Cc1ccc2cc1Oc1ccc3c(c1)[C@@H](CCC3)N1CC[C@H](NCc3cncn3C2)C1=O | 0.21 | 1.5 | 2200 |  |  |  | EC50 [2]: 4.4 nM; EC50 [5]: 3 nM |
| N#Cc1ccc2cc1Oc1ccc3c(c1)[C@H](CC3)N1CC[C@@H](NCc3cncn3C2)C1=O | 41 |  |  | 4.2 | 0.5 | 1.3 | IC50 (Cytochrome P450 3A4 [3]): 2800 nM; IC50 (Cytochrome P450 3A4 [19]): 14800 nM |
| N#Cc1ccc2cc1Oc1ccc3cccc(c3c1)N1CC[C@H](NCc3cncn3C2)C1=O | 3.8 |  |  |  |  |  | EC50 [2]: 130 nM; EC50 [5]: 48 nM |
| CN1Cc2cncn2Cc2ccc(C#N)c(c2)Oc2ccc3c(c2)C(CC3)N2CCC1C2=O (stereo unspecified) | 0.64 | 1.4 | > 20000 |  |  |  | IC50 [20]: 2600 nM |
| N#Cc1ccc2cc1Oc1cccc(c1)C(c1cccc(Cl)c1)N1CCC(NCc3cncn3C2)C1=O (single isomer, unassigned; diastereomer A) |  | 25 | 820 |  |  |  | IC50 [13]: 210 nM |
| CC1c2ccc(C#N)c(c2)Oc2cccc(c2)CN2CCC(NCc3cncn31)C2=O (single isomer, unassigned; diastereomer A) | 74 | 170 | > 20000 |  |  |  |  |
| N#Cc1ccc2cc1Oc1cccc(c1)C(c1ccccc1)N1CCC(NCc3cncn3C2)C1=O (single isomer, unassigned; diastereomer B) |  | 10 | 5800 |  |  |  | IC50 [13]: 34 nM |
| N#Cc1ccc2cc1Oc1cccc(c1)C(c1cccc(Cl)c1)N1CCC(NCc3cncn3C2)C1=O (single isomer, unassigned; diastereomer B) | 200 | 2.5 | 7000 |  |  |  |  |
| CC1c2ccc(C#N)c(c2)Oc2cccc(c2)CN2CCC(NCc3cncn31)C2=O (single isomer, unassigned; diastereomer B) | 0.87 | 1.9 |  | 0.78 | 0.69 | 12 | IC50 (Cytochrome P450 3A4 [19]): 6100 nM |
| N#Cc1ccc2cc1Oc1cccc(c1)C(c1ccccc1)N1CCC(NCc3cncn3C2)C1=O (stereo in doubt; 26A) | 230 | 58 | 1600 |  |  |  |  |
| N#Cc1ccc2cc1Oc1ccc3cccc(c3c1)N1CCC(NCCc3cncn3C2)C1=O (stereo in doubt; 66) | 0.32 |  |  |  |  |  | EC50 [2]: 7.5 nM; IC50 (Cytochrome P450 3A4 [3]): 6000 nM; EC50 [5]: 4.3 nM; IC50 (Cytochrome P450 3A4 [19]): 600 nM; clearance [16]: 3.9 mL/min/kg; Vd [17]: 0.57 L/kg; bioavailability [17]: 92%; half-life [17]: 2 h; IC50 [15]: 0.19 nM |
| N#Cc1ccc2cc1Oc1ccc3cccc(c3c1)N1CCC(NCCc3cncn3C2)C1=O (stereo in doubt; 67) | 0.44 |  |  |  |  |  |  |
| N#Cc1ccc2cc1Oc1ccc3c(c1)[C@@H](CCC3)N1CC[C@@H](NCc3cncn3C2)C1=O [(1R,5R)-30-OXO-19-OXA-2,6,10,12-TETRAAZAHEXACYCLO[18.6.2.1^{2,5}.1^{14,18}.0^{8,12}.0^{23,27}]TRIACONTA-8,10,14(29),15,17,20(28),21,23(27)-OCTAENE-17-CARBONITRILE (STRUCTURAL MIX)] | 0.054 | < 1 | 390 | 0.48 | 0.36 | 7.3 | EC50 [5]: 0.18 nM; EC50 [14]: 0.25 nM |
